Our source for the Activity and IC50 values is ChEMBL document CHEMBL3259624, “Netamines H-N, tricyclic alkaloids from the marine sponge Biemna laboutei and their antimalarial activity” (J Nat Prod, 2014).

The source made the active and inactive calls. The rule behind the calls is not given here.

For experiment [1], the system named is KB. Briefly: Cytotoxicity against human KB cells at 1 uM after 72 hrs. It counts as functional, cell-based. An outline of the steps: (§1)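 KB cells exposed to compounds for 72 h, with DMSO-only cells as control. Proliferation was read with CellTiter 96 Aqueous One reagent and expressed as % inhibition of proliferation relative to the DMSO control, as mean ± SE of triplicate.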

For a further experiment, the system named is Plasmodium falciparum. The experiment can be described thus: Antiplasmodial activity against Plasmodium falciparum by LDH assay. It counts as functional, organism-based.
Experiment [2] concerns KB. Briefly: Cytotoxicity against human KB cells after 72 hrs. It counts as functional, cell-based. The method in brief: as §1

On to `CCC/C=C\C[C@H]1c2nc(N)nc3c2[C@@H](CC3)C[C@H]1C`, for which the result in the experiment with KB [1] was inactive. Moreover, in the experiment with Plasmodium falciparum, 20700 nM corresponded to half-maximal inhibition (IC50). `CCC/C=C\C[C@@H]1c2nc(N)nc3c2[C@@H](CC3)C[C@H]1CCC` (relative stereo): the outcome in the experiment on KB [1] was inactive.

Take `CCC/C=C\C[C@@H]1c2nc(N)nc3c2[C@@H](CC3)C[C@H]1C`: the result in the experiment with KB [1] was inactive. `CCC/C=C\C[C@H]1c2nc(N)nc3c2[C@@H](CC3)C[C@H]1CCC`: the outcome in the experiment on KB [1] was inactive. For `CC/C=C/C1=C2N=C(N)N[C@H]3CC[C@@H](C[C@@H]1C)[C@@H]23`, the outcome in the experiment on KB [1] was inactive.

On to `CCC/C=C\CC1=C2N=C(N)N[C@H]3CC[C@@H](C[C@H]1C)[C@@H]23` (relative stereo), for which the IC50 – broadly, the concentration that gives 50% inhibition – in the experiment with KB [2] turned out to be 1000 nM. On to `CCCC[C@@H]1c2nc(N)nc3c2[C@@H](CC3)C[C@H]1CCC`, for which, in the experiment with KB [1], the result was inactive. Regarding `CCC[C@@H]1C[C@@H]2CC[C@@H]3NC(N)=NC(=C1CC)[C@H]23` (relative stereo), the result with KB [1] was inactive. This compound also registered an IC50 with Plasmodium falciparum of 2400 nM.

Consider `CCCCCCC1=C2N=C(N)N[C@H]3CC[C@@H](C[C@H]1CCC)[C@@H]23`, for which, in the experiment on KB [1], the result was inactive.
